The list is not random: actives were taken first. Their share in the collection is about 1.9%.
Rtt109 HAT inh – inhibitors of Candida albicans Rtt109/Vps75 histone acetyltransferase | Q5AAJ8 | inhibition, % at 34.9 µM | AID 540336 | 0.16% of 330,000 active | purified Rtt109/Vps75, ThioGlo CoA-SH fluorescence, 4 h;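 active = inhibition of at least 50% in every replicate; inconclusive = best replicate reaches 50% inhibition but some replicates fall short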
Target sequence (Q5AAJ8 whole entry, looked up): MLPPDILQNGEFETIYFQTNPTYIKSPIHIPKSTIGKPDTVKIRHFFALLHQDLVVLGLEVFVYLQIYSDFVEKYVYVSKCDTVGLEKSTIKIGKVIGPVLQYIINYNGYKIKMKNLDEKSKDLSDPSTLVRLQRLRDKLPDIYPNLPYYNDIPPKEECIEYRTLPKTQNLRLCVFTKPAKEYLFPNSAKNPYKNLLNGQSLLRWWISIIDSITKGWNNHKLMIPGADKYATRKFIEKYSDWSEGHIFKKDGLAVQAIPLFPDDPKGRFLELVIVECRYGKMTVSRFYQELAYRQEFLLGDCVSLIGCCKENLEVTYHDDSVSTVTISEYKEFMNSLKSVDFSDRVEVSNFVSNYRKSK
PglD inh – inhibitors of Campylobacter jejuni PglD acetyltransferase; purified PglD enzyme, DTNB colorimetric CoA detection; inhibition, % at 12.5 µM; 0.098% of 360,000 active; in the data active = inhibition above about 16%, passing the limit was not always enough; inconclusive = no clear call, values can overlap the other calls
SR-BI HDL uptake – blocks mouse SR-BI lipid uptake from DiI-HDL | Q61009 | ldlA[mSR-BI] CHO cells, DiI-HDL uptake fluorescence, 3 h | inhibition, % at 12.5 µM | 0.96% of 320,000 active | AID 488896;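 active = mean replicate inhibition of at least 70% and a set share of replicates each scoring 70 or more; inconclusive = meets just one of the two criteria; inactive = fails both criteria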;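 also: 0% = median of neutral control wells and 100% = median of positive control wells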
SR-BI DiI-HDL act – activators of SR-BI mediated HDL lipid uptake | CHO ldlA[mSR-BI] cells, DiI-HDL uptake fluorescence, 3 h; 100 = double the neutral-control signal | activation, % at 12.5 µM | 0.096% of 320,000 active | AID 504775;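 active = mean replicate activation of at least 60% and every replicate at or above 60%; inconclusive = mean or all-replicate condition met, but not both; inactive = mean below 60% and not all replicates reaching 60%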;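 also: 0% = median plate neutral-control signal and 100% = twice that signal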
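Material: SR-BI-overexpressing, LDLR-lacking CHO cells | Dosing: Single compound concentration, delivered by pin transfer | Probe or stimulus: Labelled HDL, 10 µg/mL | Signal: Bottom-read cell fluorescence after medium removal, ex 550/em 595 nm | Schedule: 3 h, 37 °C | Evaluation: HDL uptake via cellular fluorescence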
Glyco luc inh – N-linked glycosylation inhibition. 0.23% of 360,000 active. reporter increase, % at 12.5 µM. D54 ERlucT glycosylation luciferase reporter, 24 h; percent of 100 nM tunicamycin response;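 active = mean luciferase reporter signal, scaled so untreated is 0 and the glycosylation-blocking control 100, at or above a set limit in every replicate; inconclusive = mean reaches the limit but not every replicate does; inactive = mean below the limit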;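 also: luciferase carries N-glycosylation sites so blocking glycosylation raises the light; 0% = median of neutral control wells and 100% = median of 100 nM tunicamycin wells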
Env fusion inh – HIV envelope-mediated fusion inhibition | HeLa-JRFL Env/CEM21 cell fusion, luciferase | inhibition, % at 12.3 µM | 1.1% of 360,000 active | AID 651610;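 active = mean replicate inhibition score of at least 50 and every replicate individually at or above 50; inconclusive = only one of the two criteria met; inactive = mean below 50 and not all replicates reaching 50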;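 also: 0% = plate neutral controls and 100% = maraviroc near 300 nM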
An asterisk follows results filed as active; u = inconclusive; x = no result given; [ ] = remark or other dose.

SMILES | Rtt109 HAT inh | PglD inh | SR-BI HDL uptake | SR-BI DiI-HDL act | Glyco luc inh | Env fusion inh
CC(=O)N/C(=C\c1ccccc1)C(=O)OCC(=O)NC(C)C12CC3CC(CC(C3)C1)C2 (centres undefined) | 15 | x | 30 | -30 | -6 | 106*
O=C(C[C@H]1C[C@H]2c3cc(NS(=O)(=O)c4ccc(F)cc4)ccc3O[C@H]2[C@@H](CO)O1)NCc1ccncc1 | x | 1 | x | x | x | x
CS(=O)(=O)c1cccc(NC(=O)c2ccc(Cl)c(Cl)c2)c1 | 4 | x | 83* | -83 | -2 | 10
CCCCCc1c(C)nc(Nc2ccc(F)cc2)[nH]c1=O | -40 | -1 | 0 | 0 | -2 | x
C[C@@H]1CN([C@H](C)CO)S(=O)(=O)c2ccc(C#CC3(O)CCCC3)cc2O[C@H]1CN(C)C(=O)c1ccccc1 | x | 2 | x | x | x | -24[16.7 µM]
COc1cc(C2C(C#N)=C(N)N(c3cccnc3)C3=C2C(=O)CCC3)ccc1O (centres undefined) | -5 | 2 | -4 | 4 | 2 | x
COCCn1nnnc1CN(CCc1ccccc1)Cc1cc2cc(OC)ccc2[nH]c1=O | -9 | x | -22 | 22 | -3 | 77*
Cc1ccccc1CCN(C(=O)c1csnn1)C(C(=O)NC1CCCC1)c1ccncc1 (centres undefined) | 1 | 1 | x | x | -1 | 79*
CC(Sc1nnc(Cc2cccs2)n1C1CCCCC1)C(N)=O (centres undefined) | 10 | -1 | 16 | -16 | -1 | x
CC(C)Oc1ccc(F)cc1-c1cc(C(=O)Nc2ccc(C(C)(C)C)cc2)[nH]n1 | x | -5 | x | x | 42* | 7
Cc1nc(N2CCC(C)CC2)c2c(C)c(C(=O)Nc3ccc4c(c3)OCCO4)sc2n1 | 3 | 3 | 69 | -69 | -6 | 9
Cc1ccc2c(c1)C(=O)CCN2 | 2 | -3 | -19 | 19 | 2 | x
Cc1noc(C)c1S(=O)(=O)N(C)C[C@H]1OCCCC[C@H](C)Oc2ccc(NC(=O)Cc3ccccc3)cc2C(=O)N([C@H](C)CO)C[C@H]1C | x | -1 | x | x | x | 2[16.7 µM]
CC1(C)Cc2c(cnn2-c2ccccc2)C(=O)/C1=N\NC(=O)c1ccccc1N | x | x | 75* | -75 | 0 | x
O=C(/C=C/c1ccncc1)c1ccc2c(c1)OCCO2 | 18 | x | -22 | 22 | 70* | 10
Cc1ccc(C)c(OCC(O)CN2CCC(Cc3ccccc3)CC2)c1 (centres undefined) | 5 | -2 | -3 | 3 | 3 | 55*
COC(=O)N(C)c1nc2ccccc2s1 | 5 | -8 | -15 | 15 | -1 | x
Cc1ccc(CN2CCN(CC(=O)NCc3ccccc3)CC2)cc1 | 53* | 1 | -2 | 2 | 1 | 13
COCC(=O)Nc1ccc2c(c1)OC[C@@H](C)N(Cc1cccc(F)c1)C[C@H](C)[C@@H](OC)CN(C)C2=O | x | -1 | x | x | x | 14[16.7 µM]
O=C(Nc1cc(Cl)cc(Cl)c1)C(NCCO)c1ccccc1 (centres undefined) | -9 | 3 | -25 | 25 | 3 | -24
CCOC(=O)c1cc(-c2ccc(C#N)cc2)nc2c1c(C)nn2CCC#N | -14 | x | 63 | -63 | 2 | x
Cc1cc2c3c(c1)C1(C(=O)N3C(C)(C)CC2C)C(C#N)=C(N)OC2=C1C(=O)CC(C)(C)C2 (centres undefined) | -14 | 2 | -15 | 15 | -1 | x
N#CCC(CNc1ncc(C(F)(F)F)cc1Cl)OC(=O)c1ccc(Cl)cc1Cl (centres undefined) | -1 | x | 18 | -18 | 30* | x
C[C@H]1CN([C@@H](C)CO)C(=O)c2cc(-c3ccc(F)cc3)cnc2O[C@@H]1CN(C)C(=O)c1ccncc1 | x | x | x | x | x | 4[16.7 µM]
CCCC(=O)c1cc(F)c(N2CCN(CCC#N)CC2)cc1C | x | -2 | 22 | -22 | 0 | -22
SMILES | Rtt109 HAT inh | PglD inh | SR-BI HDL uptake | SR-BI DiI-HDL act | Glyco luc inh | Env fusion inh
C[C@H]1CN([C@@H](C)CO)S(=O)(=O)c2ccc(C#CC3(O)CCCC3)cc2O[C@@H]1CN(C)C(=O)Nc1ccccc1 | x | 2 | x | x | x | -14[16.7 µM]
Cc1ccc2nc(-c3ccccc3)cc(C(=O)Nc3cccnc3)c2c1 | 6 | -1 | 19 | -19 | 3 | x
Cc1ccc(/C=C/C(=O)NCc2ccc(S(N)(=O)=O)cc2)o1 | 72* | x | -6 | 6 | -1 | 28
CCN1c2ccccc2-c2nc3ccccc3n2C1c1ccco1 (centres undefined) | -55 | -3 | 21 | -21 | -2 | 55*
Cc1ccc(S(=O)(=O)c2nc(-c3ccccc3)oc2N2CCC(C(N)=O)CC2)cc1 | 56* | 0 | 14 | -14 | 1 | 12
Cc1cc(C(=O)N/N=C/c2c3ccccc3cc3ccccc23)n[nH]1 | 1 | 3 | 17 | -17 | 45* | 0
Cc1ccc(-c2ccc(=O)[nH]n2)cc1 | 0 | x | -23 | 23 | 3 | 56*
CCOc1ccc(/C=C/C(=O)OCC(=O)NCCc2ccc(OCC)c(OCC)c2)cc1OC | -4 | 6 | 73* | -73 | 0 | -19
C[C@@H]1CN([C@@H](C)CO)C(=O)Cc2cc(NC(=O)CCCCCC(=O)Nc3ccccc3N)ccc2O[C@H]1CN(C)C | x | 21* | x | x | x | x
OC(c1cc(C(F)(F)F)nc2c(Cl)cc(Cl)cc12)C1CCCCN1 (centres undefined) | 5 | 3 | -66 | 66* | -3 | -46
C[C@@H]1CCCCO[C@H](CN(C)C)[C@H](C)CN([C@H](C)CO)C(=O)c2cc(NS(=O)(=O)c3ccc(Cl)cc3)ccc2O1 | x | 4 | x | x | x | -2[16.7 µM]
O=C(CSC1=NCCN1)Nc1cccc([N+](=O)[O-])c1 | 113* | 4 | 82* | -82 | 9 | 3
CC[C@H](C)[C@@H]1NC(=O)[C@@H](CC(C)C)NC(=O)[C@H](C(C)C)NC(=O)[C@H]2CSSC[C@H](NC1=O)C(=O)N2 | x | 1 | x | x | -22 | 69*
O=C(NNC(=O)c1ccccc1O)c1ccc(NS(=O)(=O)c2ccc(F)c(F)c2)cc1 | 1 | x | 85* | -85 | 2 | 2
CCN1C=CC(=C2C(=O)c3ccccc3C2=O)C=C1 | 80* | -5 | -9 | 9 | -25 | 73*
CCCNC(=O)[C@@H]1[C@@H](CO)[C@@H]2Cn3c(ccc(-c4ccccc4)c3=O)[C@@H]2N1C(=O)c1ccccc1F | x | 2 | x | x | x | x
O=C1[C@H](Cc2ccccc2)NCCCC[C@H](c2ccco2)N1Cc1ccccc1 | 13 | -2 | -7 | 7 | -6 | 74*
O=C(CCN1CCCCC1)N[C@@H]1C=C[C@H](CC(=O)N2CCC(Cc3ccccc3)CC2)O[C@@H]1CO | x | -1 | x | x | x | -13[16.7 µM]
CC(=O)c1ccccc1OC(=O)c1ccc([N+](=O)[O-])o1 | 58* | 3 | 14 | -14 | 3 | -3

Screening data (PubChem)
